Format in all cases: functional
Test [1] relates to Rattus norvegicus. The test can be described thus: Hypocholesterolemic activity by administration of gavage in PEG400 as a vehicle in cholesterol-fed rats. Particulars: po. The method in brief:
(§1)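 Male rats (n = 4) made hypercholesterolemic on diet with 1% cholesterol and 0.5% cholic acid for 2 days. Compound then dissolved in PEG400 and given orally by gavage once daily in the evening for 3 days, cholesterol-enriched diet continued. Plasma total cholesterol measured; ED50 = dose lowering plasma total cholesterol by 50% of control.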

The subject of test [2] is Rattus norvegicus. The test can be described thus: Hypocholesterolemic activity to reduce plasma total cholesterol level by 50% after dietary administration in cholesterol-fed rats. Particulars: feed or water. The method in brief:
(§2)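 Male rats (n = 4) received compound admixed in diet supplemented with 1% cholesterol and 0.5% cholic acid for 7 days. Plasma total cholesterol then measured, percent change vs control calculated. Reported as percent reduction at the dose given or as ED50 (dose lowering total cholesterol by 50%). Significance by unpaired two-tailed Student's t-test.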

For test [3], the system named is Rattus norvegicus. The test can be described thus: Percent reduction in total cholesterol at less than 0.1 mg/kg dose. In a few lines:
as §2

Test [4] deals with Rattus norvegicus. The experiment in a line: Hypocholesterolemic activity by administration of gavage in PEG400 as a vehicle in cholesterol-fed rats. Particulars: po. The method in brief:
as §1

Test [5] concerns Rattus norvegicus. The test can be described thus: Percent reduction in total cholesterol at greater than 1 mg/kg dose. The method in brief: as §2

`CSc1cc(C)nc(SC)c1NC(=O)N(Cc1ccccc1)Cc1cccc(-c2cc[nH]n2)c1`: the ED50 in test [1] was 0.44 mg/kg; in test [2], 0.046 mg/kg. With `CSc1cc(C)nc(SC)c1NC(=O)N(Cc1ccc(N(C)C)cc1)Cc1cccc(-c2cc[nH]n2)c1`, in test [2], the ED50 was < 0.1 mg/kg. In test [3], this compound gave a Reduction of 61%.

Turning to `O=C(Nc1c(F)cc(F)cc1F)N(Cc1ccccc1)Cc1cccc(-c2cc[nH]n2)c1`, the ED50 in test [4] stood at 8.6 mg/kg; in test [2], 0.096 mg/kg. Regarding `CSc1cc(C)nc(SC)c1NC(=O)N(Cc1ccc(F)cc1)Cc1cccc(-c2cc[nH]n2)c1`, the ED50 in test [2] was < 0.1 mg/kg. Also, the Reduction in test [3] was 66%. As to `Cc1cc(C)c(NC(=O)N(Cc2ccccc2)Cc2cccc(-c3cc[nH]n3)c2)c(C)c1`, the ED50 in test [2] is > 1 mg/kg. Besides, in test [5], the Reduction amounted to 36%.

Consider `COc1ccc(CN(Cc2cccc(-c3cc[nH]n3)c2)C(=O)Nc2c(SC)cc(C)nc2SC)cc1`, for which the ED50 in test [2] is < 0.1 mg/kg. This compound also gave a Reduction in test [3] of 81%.

For `CCCCCCCN(Cc1ccc(CC(C)(C)C)cc1)C(=O)Nc1ccc(F)cc1F` [CL-277082], the ED50 in test [2] was found to be 5 mg/kg.
